From ChEMBL document CHEMBL4049426, “Identification of the Clinical Candidate (R)-(1-(4-Fluorophenyl)-6-((1-methyl-1H-pyrazol-4-yl)sulfonyl)-4,4a,5,6,7,8-hexahydro-1H-pyrazolo[3,4-g]isoquinolin-4a-yl)(4-(trifluoromethyl)pyridin-2-yl)methanone (CORT125134): A Selective Glucocorticoid Receptor (GR) Antagonist” (J Med Chem, 2017)
Activity calls are given as the source filed them. The rule behind the calls is not given here.

Experiments:
Rattus norvegicus [1] = test: (§1) In vivo antagonist activity at glucocorticoid receptor in Sprague-Dawley rat assessed as reduction in cortisone-induced plasma glucose levels at 30 mg/kg, po bid via gavage for 6 days pretreated for 12 hrs followed by cortisone 21-acetate treatment measured 24 hrs after last cortisone 21-acetate treatment; format: functional, organism-based
Method in brief: (§2)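 Male Sprague Dawley rats (200-250g), 3-day vehicle baseline, groups of eight. Compound as suspension in DMSO:Tween 80:0.5% HPMC 10:0.1:89.9, oral gavage twice daily for 6 days; cortisone 21-acetate 30mg/kg s.c. daily in 1% methylcellulose. Tail-vein blood 24 h after last cortisone (12 h after last compound); glucose by clinical reagent, insulin by ultrasensitive rat ELISA.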

Rattus norvegicus [2] = test: as §1, with “rat cortisone model of exogenous Cushing's syndrome” for “rat”, “inhibition of” for “reduction in cortisone-induced”, “insulin” for “glucose”; format: functional, organism-based; method in brief: as §2
[3] = Cmax in monkey plasma at 20 mg/kg, po measured up to 24 hrs by LC/MS analysis; format: ADME, organism-based, Macaca mulatta; design: dose 20 mg/kg, route oral; conditions: rhesus monkey
Method in brief: (§3)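 Monkey i.v./p.o. study: oral 20mg/kg in 10% DMSO, 0.1% Tween 80, 0.5% hydroxypropylmethylcellulose in water; i.v. dose 1mg/kg.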

[4] = AUC in Sprague-Dawley CD-1 rat plasma at 5 mg/kg, po administered through gavage measured up to 24 hrs by LC/MS analysis; format: ADME, organism-based; design: dose 5 mg/kg, time < 24 hr, route oral
Method in brief: (§4)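 Jugular-catheterized male Sprague Dawley CD-1 rats (220-250g). Oral arm: five rats, 5mg/kg gavage, 1mg/mL in DMSO:0.5% methylcellulose 10:90, 5mL/kg, sampled pre-dose and 0.25-24 h. i.v. arm: three rats, 1mg/kg, 0.5mg/mL in DMSO:PEG400:propylene glycol 10:45:45, sampled pre-dose and 0.08-24 h. Plasma by LC/MS.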

Glucocorticoid receptor = molecular target: T1, Glucocorticoid receptor (Homo sapiens, UniProt P04150); test: Antagonist activity at glucocorticoid receptor in human HepG2 cells assessed as inhibition of dexamethasone-induced tyrosine amino transferase activity preincubated for 30 mins followed by dexamethasone addition measured after 20 hrs; format: cell-based
T1 sequence (P04150 whole entry): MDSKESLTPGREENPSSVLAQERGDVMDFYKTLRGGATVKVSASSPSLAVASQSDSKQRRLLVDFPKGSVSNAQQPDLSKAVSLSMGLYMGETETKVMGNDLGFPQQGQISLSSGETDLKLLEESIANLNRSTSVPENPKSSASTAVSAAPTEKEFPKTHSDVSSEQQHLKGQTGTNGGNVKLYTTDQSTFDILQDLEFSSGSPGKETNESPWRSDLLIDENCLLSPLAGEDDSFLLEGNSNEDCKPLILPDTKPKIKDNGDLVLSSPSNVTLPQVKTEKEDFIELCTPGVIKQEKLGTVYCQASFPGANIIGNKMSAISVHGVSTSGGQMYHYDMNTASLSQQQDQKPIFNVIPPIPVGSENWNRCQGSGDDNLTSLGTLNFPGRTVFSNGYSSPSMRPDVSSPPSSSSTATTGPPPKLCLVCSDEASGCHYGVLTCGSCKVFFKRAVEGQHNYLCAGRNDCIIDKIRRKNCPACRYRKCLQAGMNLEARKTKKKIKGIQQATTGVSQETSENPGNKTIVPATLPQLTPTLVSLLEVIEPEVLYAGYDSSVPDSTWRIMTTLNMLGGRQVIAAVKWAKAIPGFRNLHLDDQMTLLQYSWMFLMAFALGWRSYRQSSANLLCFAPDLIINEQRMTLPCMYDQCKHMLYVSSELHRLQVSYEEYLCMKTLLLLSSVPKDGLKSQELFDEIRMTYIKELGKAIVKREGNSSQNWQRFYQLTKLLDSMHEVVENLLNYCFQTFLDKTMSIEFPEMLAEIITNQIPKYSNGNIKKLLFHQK

[5] = Oral bioavailability in monkey plasma at 20 mg/kg measured up to 24 hrs by LC/MS analysis; format: ADME, organism-based, Macaca mulatta; conditions: rhesus monkey; method in brief: as §3
[6] = AUC in Sprague-Dawley CD-1 rat plasma at 3 mg/kg, po administered as cassette dose via gavage measured up to 24 hrs by LC/MS analysis; format: ADME, organism-based; design: time < 24 hr, dose 3 mg/kg, route oral
Method in brief: (§5)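 Three male Sprague Dawley CD-1 rats (220-250g) with jugular vein catheters; three test compounds plus a reference dosed together by oral gavage, 3mg/kg each, in DMSO:0.5% methylcellulose 10:90 (0.6mg/mL per compound), 5mL/kg. Plasma sampled pre-dose and at 0.25, 0.5, 1, 2, 4, 6, 8, 24 h; LC/MS.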

[7] = Cmax in Sprague-Dawley CD-1 rat plasma at 5 mg/kg, po administered through gavage measured up to 24 hrs by LC/MS analysis; format: ADME, organism-based; design: dose 5 mg/kg, route oral; method in brief: as §4
[8] = AUC in monkey plasma at 20 mg/kg, po measured up to 24 hrs by LC/MS analysis; format: ADME, organism-based, Macaca mulatta; design: dose 20 mg/kg, time < 24 hr, route oral; conditions: rhesus monkey; method in brief: as §3
[9] = Cmax in Sprague-Dawley CD-1 rat plasma at 3 mg/kg, po administered as cassette dose via gavage measured up to 24 hrs by LC/MS analysis; format: ADME, organism-based; design: dose 3 mg/kg, route oral; method in brief: as §5
[10] = Oral bioavailability in Sprague-Dawley CD-1 rat plasma at 5 mg/kg administered through gavage measured up to 24 hrs by LC/MS analysis; format: ADME, organism-based; method in brief: as §4

Structure (SMILES)	inhibition (Rattus norvegicus [1])	inhibition (Rattus norvegicus [2])	Cmax [3] [ng/mL]	AUC at 24 h [4] [ng·h/mL]	Ki (Glucocorticoid receptor) [nM]	bioavailability [5] [%]	AUC at 24 h [6] [ng·h/mL]	Cmax [7] [ng/mL]	AUC at 24 h [8] [ng·h/mL]	Cmax [9] [ng/mL]	bioavailability [10] [%]
CC#C[C@]1(O)CC[C@H]2[C@@H]3CCC4=CC(=O)CCC4=C3[C@@H](c3ccc(N(C)C)cc3)C[C@@]21C	Active	Active									
Cn1nccc1S(=O)(=O)N1CCC2=Cc3c(cnn3-c3ccc(F)cc3)C[C@]2(C(=O)c2cc(C(F)(F)F)ccn2)C1			16	1560	11	1	967	528	217	239	62
